In ChEMBL document CHEMBL4613320, “Artemisinin Derivatives with Antimelanoma Activity Show Inhibitory Effect against Human DNA Topoisomerase 1” (ACS Med Chem Lett, 2020):
Active and inactive are the calls of the source. No cut-off for these calls is given here.

What was measured:
[1] = target: T1, DNA topoisomerase 1 (Homo sapiens) (UniProt P11387); test: Inhibition of human TOP1B expressed in Saccharomyces cerevisiae EKY3 lacking top1 assessed as reduction in yeast cell growth at 30 uM
T1 sequence (whole entry): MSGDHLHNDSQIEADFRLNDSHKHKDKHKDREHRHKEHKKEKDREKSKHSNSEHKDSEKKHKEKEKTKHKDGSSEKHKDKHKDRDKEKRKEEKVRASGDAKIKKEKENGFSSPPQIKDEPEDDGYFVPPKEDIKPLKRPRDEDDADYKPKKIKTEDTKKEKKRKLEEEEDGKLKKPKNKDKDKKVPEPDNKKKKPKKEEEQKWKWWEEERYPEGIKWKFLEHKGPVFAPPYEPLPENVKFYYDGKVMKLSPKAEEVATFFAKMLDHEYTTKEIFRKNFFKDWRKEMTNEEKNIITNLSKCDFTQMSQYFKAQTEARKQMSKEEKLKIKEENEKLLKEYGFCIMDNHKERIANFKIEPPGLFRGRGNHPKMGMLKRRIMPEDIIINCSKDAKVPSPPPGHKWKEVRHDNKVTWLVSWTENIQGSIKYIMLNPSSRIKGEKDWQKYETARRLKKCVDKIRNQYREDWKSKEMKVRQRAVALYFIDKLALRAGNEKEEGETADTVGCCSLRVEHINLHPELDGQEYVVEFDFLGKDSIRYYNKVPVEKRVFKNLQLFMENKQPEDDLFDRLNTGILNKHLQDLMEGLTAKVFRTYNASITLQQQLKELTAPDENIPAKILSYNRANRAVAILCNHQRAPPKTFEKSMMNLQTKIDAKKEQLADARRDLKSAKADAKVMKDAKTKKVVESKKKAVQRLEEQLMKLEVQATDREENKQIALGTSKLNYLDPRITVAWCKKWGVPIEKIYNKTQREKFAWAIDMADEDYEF
In short: (§1)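 Wild-type human Top1 overexpressed from plasmids under the Gal-1–10 promoter in S. cerevisiae EKY3, which lacks the endogenous enzyme. Yeast growth sensitivity scored across compound concentrations. Controls were untreated cells and DMSO vehicle.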

[2] = target: T1, DNA topoisomerase 1 (Homo sapiens); test: Inhibition of human TOP1B-medaited negatively supercoiled pBlue-Script KSII(+) DNA relaxation at 0.3 to 30 uM by ethidium bromide staining based gel electrophoresis method
[3] = Cytotoxicity against human C3PV cells assessed as reduction in cell viability measured after 24 hrs by MTT assay; assay type: cell-based
[4] = tested on: RPMI-7951; test: Cytotoxicity against human RPMI7951 cells assessed as reduction in cell viability measured after 24 hrs by MTT assay; assay type: functional, cell-based; details: RPMI-7951, 24 h
[5] = target: T1, DNA topoisomerase 1 (Homo sapiens); test: Inhibition of human TOP1B expressed in Saccharomyces cerevisiae EKY3 lacking top1 assessed as reduction in yeast cell growth at 1 to 30 uM; in short: as §1
[6] = tested on: SK-MEL-24; test: Cytotoxicity against human SK-MEL-24 cells assessed as reduction in cell viability measured after 24 hrs by MTT assay; assay type: functional, cell-based; details: SK-MEL-24, 24 h
[7] = species: Homo sapiens; test: Inhibition of human TOP1B G363C mutant expressed in Saccharomyces cerevisiae EKY3 lacking top1 assessed as reduction in yeast growth at 1 to 30 uM
In short: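 Human Top1 G363C mutant (glycine 363 to cysteine, camptothecin-resistant) expressed from plasmids under the Gal-1–10 promoter in S. cerevisiae EKY3, which lacks the endogenous enzyme. Yeast growth sensitivity read at a range of compound concentrations. Controls were untreated cells and DMSO vehicle.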

[8] = target: T1, DNA topoisomerase 1 (Homo sapiens); test: Inhibition of human TOP1B expressed in Saccharomyces cerevisiae EKY3 lacking top1 assessed as reduction in yeast growth at 3 uM; in short: as §1
[9] = target: T1, DNA topoisomerase 1 (Homo sapiens); test: Inhibition of human TOP1B-medaited negatively supercoiled pBlue-Script KSII(+) DNA relaxation at 300 nM by ethidium bromide staining based gel electrophoresis method
[10] = target: T1, DNA topoisomerase 1 (Homo sapiens); test: Inhibition of human TOP1B expressed in Saccharomyces cerevisiae EKY3 lacking top1 assessed as induction of cell cycle defect at 30 uM measured after 24 hrs
[11] = target: T1, DNA topoisomerase 1 (Homo sapiens); test: Inhibition of human TOP1B expressed in Saccharomyces cerevisiae EKY3 lacking top1 assessed as reduction in yeast cell growth at 10 uM; in short: as §1

C[C@H]1[C@H](OC(=O)CCC(=O)O)O[C@@H]2O[C@@]3(C)CC[C@H]4[C@H](C)CC[C@@H]1[C@@]24OO3
inhibition [1]: inactive | inhibition [2]: Active

CC[C@@]1(OC(=O)CCC(=O)O[C@@H]2O[C@@H]3O[C@]4(C)CC[C@H]5[C@H](C)CC[C@@H]([C@H]2C)[C@@]35OO4)C(=O)OCc2c1cc1n(c2=O)Cc2cc3ccccc3nc2-1
IC50 [3]: 300 nM | IC50 [4]: 17300 nM | inhibition [2]: Active | inhibition [5]: Active | IC50 [6]: 850 nM

CC(=O)O[C@H]1C(=O)[C@@]2(C)[C@H]([C@H](OC(=O)c3ccccc3)[C@]3(O)C[C@H](OC(=O)[C@H](O)[C@@H](NC(=O)c4ccccc4)c4ccccc4)C(C)=C1C3(C)C)[C@]1(OC(C)=O)CO[C@@H]1C[C@@H]2O [PACLITAXEL]
IC50 [3]: 78900 nM | IC50 [4]: 13 nM | IC50 [6]: 4730 nM

C=C(C)[C@H]1CC=C(COC(=O)CCC(=O)O[C@@H]2O[C@@H]3O[C@@]4(C)CC[C@H]5[C@H](C)CC[C@@H]([C@H]2C)[C@@]35OO4)CC1
inhibition [5]: inactive

CCc1c2c(nc3ccc(O)cc13)-c1cc3c(c(=O)n1C2)COC(=O)[C@]3(O)CC [7-ETHYL-10-HYDROXYCAMPTOTHECIN]
IC50 [3]: 510 nM | IC50 [4]: 260 nM | IC50 [6]: 480 nM

C[C@H]1[C@H](O)O[C@@H]2O[C@@]3(C)CC[C@H]4[C@H](C)CC[C@@H]1[C@@]24OO3
inhibition [1]: inactive

CCc1c2c(nc3ccc(OC(=O)CCC(=O)O[C@@H]4O[C@@H]5O[C@]6(C)CC[C@H]7[C@H](C)CC[C@@H]([C@H]4C)[C@@]57OO6)cc13)-c1cc3c(c(=O)n1C2)COC(=O)[C@]3(O)CC
IC50 [3]: 3200 nM | inhibition [7]: Active | inhibition [8]: Active | inhibition [9]: Active | IC50 [4]: 50 nM | IC50 [6]: 320 nM

CC[C@@]1(O)C(=O)OCc2c1cc1n(c2=O)Cc2cc3ccccc3nc2-1 [CAMPTOTHECIN]
IC50 [3]: 450 nM | IC50 [4]: 220 nM | IC50 [6]: 460 nM

C[C@H]1[C@H](OC(=O)CCC(=O)OCCc2ccc(O)cc2)O[C@@H]2O[C@]3(C)CC[C@H]4[C@H](C)CC[C@@H]1[C@@]24OO3
inhibition [10]: Active | inhibition [7]: inactive | inhibition [2]: Active | inhibition [11]: Active

COc1cc(/C=C/C(=O)CC(=O)/C=C/c2ccc(OC(=O)CCC(=O)O[C@@H]3O[C@@H]4O[C@]5(C)CC[C@H]6[C@H](C)CC[C@@H]([C@H]3C)[C@@]46OO5)c(OC)c2)ccc1O
inhibition [1]: Active | inhibition [2]: Active

COc1cc(/C=C/C(=O)CC(=O)/C=C/c2ccc(OC(=O)CCC(=O)O[C@@H]3O[C@@H]4O[C@]5(C)CC[C@H]6[C@H](C)CC[C@@H]([C@H]3C)[C@@]46OO5)cc2)ccc1OC(=O)CCC(=O)O[C@@H]1O[C@@H]2O[C@]3(C)CC[C@H]4[C@H](C)CC[C@@H]([C@H]1C)[C@@]24OO3
inhibition [5]: inactive

C[C@H]1[C@H](OC(=O)CCC(=O)Oc2ccc(CCO)cc2)O[C@@H]2O[C@]3(C)CC[C@H]4[C@H](C)CC[C@@H]1[C@@]24OO3
inhibition [7]: inactive | inhibition [2]: Active | inhibition [11]: Active

C[C@@H]1CC[C@H]2[C@@H](C)C(=O)O[C@@H]3O[C@@]4(C)CC[C@@H]1[C@]32OO4
inhibition [5]: inactive

C[C@H]1[C@H](OCCc2ccc(O)cc2)O[C@@H]2O[C@]3(C)CC[C@H]4[C@H](C)CC[C@@H]1[C@@]24OO3
inhibition [1]: Active
